Compounds with a hit are over-represented: about 3.3% of the library has one in this group of screens.
PRMT1 FP inh: PRMT1 (human) inhibition, primary screen. Q99873. recombinant PRMT1, activity-based probe fluorescence polarization. inhibition, % at 2.79 µM. actives 1.3% (n = 370,000). AID 652257;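 active = inhibition above about 21% made by adding two undisclosed values, limit read from the data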
rCAG RNA binder: binds r(CAG) RNA repeats | r(CAG) RNA repeat, TO-PRO-1 dye displacement fluorescence | inhibition, % at 3 µM | actives 1.3% (n = 370,000) | AID 651821;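 active = inhibition above the plate cutoff, the mean of all test compounds on that plate plus 3 SD, cut at about 35% in these data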;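 also: higher means more dye released from RNA so lower well fluorescence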
TCR-CD3 inh: human TCR-CD3 binding inhibition; inhibition, % at 9.4 µM; actives 0.37% (n = 360,000); AID 651800; TAMRA-labeled TCR probe fluorescence, biochemical;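 also: recombinant mutant TCR 2C K166C tagged with TAMRA read by polarization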
SIAE primary: inhibitors of human sialic acid acetylesterase SIAE; actives 0.69% (n = 370,000); Q9HAT2; inhibition, % at 9.66 µM; SIAE FP-Rh probe binding, fluorescence polarization;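 active = inhibition above a cutoff: mean of compounds within the control limits plus 3 SD of those, cut at about 17% in these data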
ABHD4 inh: inhibitors of mouse ABHD4; purified mABHD4, FP-Rh probe fluorescence polarization; inhibition, % at 8.92 µM; actives 0.54% (n = 370,000); Q8VD66;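 active = inhibition exceeding the mean over every tested compound plus 3 SD, cut at about 30% in these data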
Target sequence (Q8VD66 whole entry, looked up): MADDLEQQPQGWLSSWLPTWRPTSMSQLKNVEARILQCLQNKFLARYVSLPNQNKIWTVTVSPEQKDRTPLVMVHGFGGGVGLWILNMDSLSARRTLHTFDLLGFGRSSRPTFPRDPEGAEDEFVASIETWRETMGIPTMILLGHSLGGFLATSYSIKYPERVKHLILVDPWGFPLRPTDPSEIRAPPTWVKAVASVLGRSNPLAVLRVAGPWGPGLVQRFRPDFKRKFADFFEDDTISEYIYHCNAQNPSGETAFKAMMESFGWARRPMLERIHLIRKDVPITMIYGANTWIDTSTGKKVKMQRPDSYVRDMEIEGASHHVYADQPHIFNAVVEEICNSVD
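Test system: mABHD4 protein; Read-out basis: % inhibition; Incubation: 45 min + 60 min at 25 °C; Repeats: single replicate; Technique: fluorescence polarization with parallel and perpendicular emission, 525/598 nm; Compound: 8.92 µM, single dose; Benchmarks: full inhibition S159A mutant plus DMSO, zero as sample-well median.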
BSA probe FL: BSA probe counter-screen for TCR-CD3 inhibitors. inhibition, % at 9.4 µM. shares compounds with TCR-CD3 inh. actives 10% (n = 1,200). TAMRA-labeled BSA probe fluorescence counterscreen; in the data active = inhibition above about 23%
TCR-CD3 inh conf: confirmation of human TCR-CD3 interaction inhibitors. shares compounds with TCR-CD3 inh. TAMRA-labeled TCR probe fluorescence binding assay. inhibition, % at 9.4 µM. actives 48% (n = 1,200). AID 652036
Numbers stand for hits; n = inactive; x = no result shown. Rule as the data show it, unless noted: active = inhibition above about 19%; inactive = the rest.

SMILES | PRMT1 FP inh | rCAG RNA binder | TCR-CD3 inh | SIAE primary | ABHD4 inh | BSA probe FL | TCR-CD3 inh conf
COc1ccc(NC(=O)CSc2nc3[nH]c(=O)[nH]c(=O)c3s2)cc1OC | n | n | n | n | n | x | x
c1coc(CSSCc2ccco2)c1 | 49 | n | 20 | n | n | n | n
O=C(NC(NC(=S)Nc1cccc(Cl)c1)C(Cl)(Cl)Cl)OCc1ccccc1 (stereo unspecified) | n | n | 24 | n | n | n | n
CN(C)S(=O)(=O)c1cccc(NC(=O)COC(=O)c2cn(-c3ccccc3)nc2-c2ccccc2)c1 | n | n | 31 | n | n | n | n
Cc1oc(-c2cccc(Cl)c2)nc1CS(=O)(=O)CC(=O)NCCN1CCCC1 | n | n | 21 | n | n | n | n
Cc1noc(C)c1COc1ccc(C(=O)NNC(=O)c2ccccc2O)cc1 | n | n | 25 | n | n | n | 26
COC(=O)c1cc(O)c(O)c(O)c1 | n | n | 22 | n | n | n | 20
COc1ccc(N2C(=O)C3C4C=CC(c5ccccc5)(C3C2=O)C2C(=O)N(c3ccc(OC)cc3)C(=O)C42)cc1 (stereo unspecified) | n | n | n | n | n | x | x
CC(=O)CC[C@H]1CC[C@]2(CCCN(C(=O)c3ccco3)C2)O1 | n | n | x | n | n | x | x
O=C1/C(=C/c2ccncc2)SC(=S)N1C1CCCCC1 | n | n | n | n | n | x | x
O=C(NNC(=O)c1c(O)c2ccccc2[nH]c1=O)c1ccccc1Br | n | n | 27 | n | n | n | n
CCOC(=O)C1=CCN(S(=O)(=O)c2cccc(Cl)c2)C1c1cccc(F)c1 (stereo unspecified) | n | n | 65 | n | n | n | n
O=S1(=O)c2ccc(N3CCC[C@H]3CO)cc2O[C@H]2CCN1C2 | n | n | x | n | n | x | x
c1cncc(-c2nnc(-c3cccnc3)nn2)c1 | n | n | n | n | n | x | x
CC1CCCN(CC(O)CN2CCN(CC(O)CN3CCCC(C)C3)C(C)C2)C1 (stereo unspecified) | n | n | n | n | n | x | x
CC(C)CC(O)(CC(C)C)c1cn(C(=O)N(c2ccccc2)c2ccccc2)nn1 | n | x | x | n | n | x | x
COc1ccc(Cc2c(O)nc(SCC(C)C)[nH]c2=O)cc1 | n | n | n | n | n | x | x
Cc1cccnc1NC(=O)Nc1cccc(F)c1 | n | n | n | n | n | x | x
Cc1cccc(NC(=O)C2CCCN2S(=O)(=O)c2cccc3cccnc23)c1C (stereo unspecified) | n | n | x | n | n | x | x
N#CCC(=O)Nc1ccc(C(=O)OC(C(=O)Nc2cc(C(F)(F)F)ccc2Cl)c2ccccc2)cc1 (stereo unspecified) | n | n | 47 | n | n | n | 34
COc1ccc(-c2cn(-c3ccc(Cl)cc3)c3[n+]2CCCCC3)cc1 | n | n | 34 | n | n | n | n
CC#CC(=O)N[C@H]1CC[C@@]23CCCN2C(=O)CCC[C@H]3[C@H]1C | n | x | x | n | n | x | x
CCOc1ccc(-n2c(SC/C=C/c3ccccc3)nnc2-c2ccco2)cc1 | n | n | x | n | n | x | x
COc1cccc(N2CCN(CC(=O)NCc3ccccc3C)CC2)c1 | n | n | x | n | n | x | x
Cc1ccc(C(=O)NNC(=O)c2ccccc2)cc1S(=O)(=O)N1CCCCC1 | n | n | n | n | n | x | x
SMILES | PRMT1 FP inh | rCAG RNA binder | TCR-CD3 inh | SIAE primary | ABHD4 inh | BSA probe FL | TCR-CD3 inh conf
CC(C)C[C@H](NC(C)(C)C(=O)NC1CCCCC1)C(=O)NCCc1c[nH]c2ccccc12 | n | x | x | n | n | x | x
COc1ccccc1-c1nnc(SCC(=O)N2CCCC2)o1 | n | n | 21 | n | n | n | n
Nc1ccc(N(CCO)CCO)cc1 | n | n | 27 | n | n | n | n
O=[N+]([O-])c1cc(C(F)(F)F)ccc1NC1CCN(Cc2ccccc2)CC1 | n | n | 39 | n | n | n | n
COc1ccccc1C/C(N)=N/OC(=O)c1cccc([N+](=O)[O-])c1 | n | n | n | n | n | x | x
Nc1ccc2nc(-c3cccc(-c4nc5ccc(N)cc5[nH]4)n3)[nH]c2c1 | n | n | 24 | n | n | n | 47
NS(=O)(=O)c1cccc(NC(=O)COC(=O)c2cc(-c3ccc(Cl)cc3)nc3ccccc23)c1 | n | n | 81 | n | n | n | 35
O=C(Cc1ccccc1)N/N=C/c1cc(Br)cc(Cl)c1O | n | n | 30 | n | n | n | n
CC(C)(C)c1ccc(CC(=O)N2CCC2(C)C(=O)NS(=O)(=O)c2ccc(C#N)cc2)cc1 (stereo unspecified) | n | n | n | n | n | x | x
c1ccc(CCSc2nnc(-c3cccnc3)n2Cc2ccccc2)cc1 | n | n | x | n | n | x | x
O=C(Nc1ccc(F)cc1)OCc1cn(Cc2cccc(F)c2F)nn1 | n | n | x | n | n | x | x
CCOc1ccc2oc(C(=O)O)c(C)c2c1 | n | n | n | n | n | x | x
O=C(CP(=O)(c1ccccc1)c1ccccc1)N/N=C/c1cc(Br)cc(Br)c1O | n | n | 50 | n | n | n | 51
CCOc1ccc(C(=O)CCC(=O)NNC(=O)c2ccccc2O)cc1 | n | n | 29 | n | n | n | 26
COc1ccc(CC(=O)NNC(=S)NC(=O)c2cccnc2)cc1 | n | n | 26 | n | n | n | n
NC(=O)[C@@H]1CC2(CC(c3cccc(NC(=O)COc4ccc(Cl)cc4)c3)=NO2)CN1C(=O)COc1ccc(Cl)cc1 (stereo partly specified) | n | n | 27 | n | n | n | 24
C=CCN(C(=O)[C@@H](CCCC)[C@@H](O)c1ccc(C(C)=O)cc1)c1ccccc1 | n | n | x | n | n | x | x
O=C(CCl)NNC(=O)c1c(O)c2ccccc2[nH]c1=O | n | n | 66 | n | n | n | 50
O=C(N/N=C/C1CC=CCC1)c1ccc(Cl)cc1O (stereo unspecified) | n | n | 20 | n | n | n | n
CCOc1ccc2oc(C(=O)NNC(=O)c3ccccc3O)c(C)c2c1 | n | n | 36 | n | n | n | 22
COc1ccc(N(CC(=O)Nc2ccc(F)c(F)c2)S(=O)(=O)c2c(C)n[nH]c2C)cc1 | n | n | 28 | n | n | n | n
O=C(N/N=C/c1cc(Cl)cc([N+](=O)[O-])c1O)c1ccc2c(c1)OCO2 | n | n | 41 | n | n | n | 47
COc1ccc(C(=O)NNC(=S)NC(=O)c2ccc(F)cc2)cc1Br | n | n | 20 | n | n | n | n
CCc1c(C)sc(NC(=O)OC)c1C(=O)N1CCCCC1 | n | n | 19 | n | n | n | n
COc1ccc(S(=O)(=O)N2CCN(CC(=O)c3ccc(O)c(O)c3)CC2)cc1 | n | n | 25 | n | n | n | n

Compound activity deposited in PubChem BioAssay by The Scripps Research Institute Molecular Screening Center.
